Measured values from ChEMBL document CHEMBL5252545, “Elucidation of antimicrobial activity and mechanism of action by N-substituted carbazole derivatives” (Bioorg Med Chem Lett, 2017).
Calls of active or inactive are those of the source. The rule behind the calls is not given here.

Columns and labels:
[1] = Dissociation constant, pKa of the compound; type: physicochemical
[2] = target: T1, Plasma membrane ATPase 1 (Saccharomyces cerevisiae (strain ATCC 204508 / S288c) (Baker's yeast)) (UniProt P05030); experiment: Inhibition of Saccharomyces cerevisiae H+ ATPase pma1 isoform assessed as reduction in ATP hydrolysis rate at 50 uM measured upto 150 sec by measuring […] ATPase activity by spectrophotometry method
T1 sequence (whole entry): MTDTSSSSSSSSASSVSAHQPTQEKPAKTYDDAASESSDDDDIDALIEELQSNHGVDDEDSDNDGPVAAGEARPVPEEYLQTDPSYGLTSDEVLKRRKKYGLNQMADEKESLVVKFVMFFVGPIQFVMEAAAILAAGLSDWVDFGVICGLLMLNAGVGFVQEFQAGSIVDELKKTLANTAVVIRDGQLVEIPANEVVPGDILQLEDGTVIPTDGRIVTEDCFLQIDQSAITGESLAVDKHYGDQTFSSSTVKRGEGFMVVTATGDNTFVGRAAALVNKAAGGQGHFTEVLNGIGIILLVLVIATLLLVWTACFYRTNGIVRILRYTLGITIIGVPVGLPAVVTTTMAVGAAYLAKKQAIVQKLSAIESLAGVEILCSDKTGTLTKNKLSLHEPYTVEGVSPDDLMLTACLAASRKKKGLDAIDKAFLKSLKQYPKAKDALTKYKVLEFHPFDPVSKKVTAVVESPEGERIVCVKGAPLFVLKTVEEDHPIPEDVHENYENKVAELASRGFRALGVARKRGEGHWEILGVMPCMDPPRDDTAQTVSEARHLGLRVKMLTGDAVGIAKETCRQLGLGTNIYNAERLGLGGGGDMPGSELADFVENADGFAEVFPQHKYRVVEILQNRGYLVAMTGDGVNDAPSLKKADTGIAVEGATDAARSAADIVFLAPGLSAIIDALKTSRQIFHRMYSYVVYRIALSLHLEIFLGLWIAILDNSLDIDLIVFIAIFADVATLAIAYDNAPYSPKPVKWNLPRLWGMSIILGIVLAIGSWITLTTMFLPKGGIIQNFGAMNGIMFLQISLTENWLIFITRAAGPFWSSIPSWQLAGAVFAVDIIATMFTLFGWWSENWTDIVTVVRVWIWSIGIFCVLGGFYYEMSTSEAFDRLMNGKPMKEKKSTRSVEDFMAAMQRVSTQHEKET
Method in brief: (§1)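 S. cerevisiae plasma membranes containing H⁺-ATPase added to start the reaction in pH 7 buffer with 5 mM ATP. Compound added at the indicated times, final DMSO 1.1%. Initial ATP hydrolysis rate read spectrophotometrically by NADH-coupled assay with phosphoenolpyruvate regenerating ATP.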

[3] = target: T1, Plasma membrane ATPase 1 (Saccharomyces cerevisiae (strain ATCC 204508 / S288c) (Baker's yeast)); experiment: Inhibition of Saccharomyces cerevisiae H+ ATPase pma1 isoform assessed as reduction in ATP hydrolysis rate at 100 uM measured upto 150 sec by measuring […] ATPase activity by spectrophotometry method; method in brief: as §1
[4] = target: T1, Plasma membrane ATPase 1 (Saccharomyces cerevisiae (strain ATCC 204508 / S288c) (Baker's yeast)); experiment: Inhibition of Saccharomyces cerevisiae H+ ATPase pma1 isoform assessed as reduction in ATP hydrolysis rate at 10 uM measured upto 150 sec by measuring […] ATPase activity by spectrophotometry method; method in brief: as §1
Candida albicans = experiment: Fungicidal activity against Candida albicans SC5314 assessed as cell death at 5 to 10 uM measured upto 24 hrs by time-kill assay; type: functional, organism-based; conditions: dose 5-10 µM
Method in brief: (§2)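 Time-kill assay: C. albicans or C. glabrata cells at 1×10^5 CFU/ml incubated with compound at 5 or 10 μM. DMSO final concentration 1%. Viability followed over time.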

Nakaseomyces glabratus = experiment: Fungicidal against wild type Candida glabrata ATCC 90030 assessed as cell death at 5 to 10 uM measured upto 24 hrs by time-kill assay; type: functional, organism-based; conditions: dose 5-10 µM; method in brief: as §2

| pKa [1] | Structure (SMILES) | also measured |
| --- | --- | --- |
| 6.6 | OC(CN1CCOCC1)Cn1c2ccc(Cl)cc2c2cc(Cl)ccc21 (stereo not given) | inhibition [2]: Active |
| 7.6 | CN1CCN(CC(O)Cn2c3ccc(Cl)cc3c3cc(Cl)ccc32)CC1 (stereo not given) |  |

Continued, compound first:

| Structure (SMILES) | pKa [1] | also measured |
| --- | --- | --- |
| OC(Cn1ccnc1)Cn1c2ccc(Cl)cc2c2cc(Cl)ccc21 (stereo not given) | 7.1 | inhibition [3]: Active |
| OC(Cn1cncn1)Cn1c2ccc(Cl)cc2c2cc(Cl)ccc21 (stereo not given) | 2.7 |  |
| CCC(C)NCC(O)Cn1c2ccc(Cl)cc2c2cc(Cl)ccc21 (stereo not given) | 9.2 | inhibition [4]: Active; Activity (Candida albicans): Active; Activity (Nakaseomyces glabratus): Active |
